{"source": "ChEMBL document CHEMBL3351811", "about": "“Synthesis of heteroaryl/aryl kojic acid conjugates as stimulators of glucose uptake by GLUT4 translocation” (Eur J Med Chem, 2014)", "format_in_all_cases": "cell-based", "key": {"[1]": {"target": "T1, Solute carrier family 2, facilitated glucose transporter member 4 (Rattus norvegicus) (UniProt P19357)", "T1 sequence (whole entry)": "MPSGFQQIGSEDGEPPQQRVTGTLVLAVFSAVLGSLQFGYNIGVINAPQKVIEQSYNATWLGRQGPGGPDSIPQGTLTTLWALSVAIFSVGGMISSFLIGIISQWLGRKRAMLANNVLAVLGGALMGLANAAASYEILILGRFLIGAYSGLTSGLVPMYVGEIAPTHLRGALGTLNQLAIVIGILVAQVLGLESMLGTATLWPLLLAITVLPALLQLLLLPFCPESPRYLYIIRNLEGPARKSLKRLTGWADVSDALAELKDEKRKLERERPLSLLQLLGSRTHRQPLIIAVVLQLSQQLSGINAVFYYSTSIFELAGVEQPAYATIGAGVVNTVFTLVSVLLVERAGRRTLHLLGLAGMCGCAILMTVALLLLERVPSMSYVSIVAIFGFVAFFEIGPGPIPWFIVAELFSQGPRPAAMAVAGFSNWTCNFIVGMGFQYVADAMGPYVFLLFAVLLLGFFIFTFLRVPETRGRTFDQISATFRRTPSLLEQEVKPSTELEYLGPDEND", "experiment": "Stimulation of rat GLUT4-mediated glucose uptake in rat L6 cells expressing myc-tagged GLUT4 at 10 uM incubated for 16 hrs by scintillation counting based 2-[3H]DG uptake assay", "how_it_was_run": "(§1)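 Differentiated L6-GLUT4myc myotubes (2% FBS, 6–7 days after seeding) exposed to compound for 16 h; insulin 100 nM as positive control. Uptake measured 5 min at room temperature in HEPES-buffered saline with 10 µM 2-DG (0.5 µCi/ml 2-[3H]DG), then lysis and scintillation counting. Cytochalasin B (25 µM) background subtracted. Duplicates normalized to total protein; percent stimulation versus control cells.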"}, "L6": {"test_system": "L6", "experiment": "Toxicity in rat L6 cells expressing myc-tagged rat GLUT4 assessed as inhibition of glucose uptake at 10 uM incubated for 16 hrs by scintillation counting based 2-[3H]DG uptake assay", "conditions": "l6, 16 h", "how_it_was_run": "as §1"}, "[2]": {"target": "T1, Solute carrier family 2, facilitated glucose transporter member 4 (Rattus norvegicus)", "experiment": "Stimulation of rat GLUT4-mediated glucose uptake in rat L6 cells expressing myc-tagged GLUT4 incubated for 16 hrs by scintillation counting based 2-[3H]DG uptake assay", "how_it_was_run": "as §1"}, "[3]": {"target": "T1, Solute carrier family 2, facilitated glucose transporter member 4 (Rattus norvegicus)", "experiment": "Induction of rat GLUT4 translocation in rat L6 cells expressing myc-tagged GLUT4 incubated for 3 hrs by antibody-coupled colourimetric assay", "how_it_was_run": "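L6-GLUT4myc myotubes, non-permeabilized, treated 3 h with vehicle (DMSO), insulin 100 nM or compound at 5, 10, 25 µM. Fixed in 3% paraformaldehyde 30 min, glycine-quenched, milk-blocked, then anti-myc 1.0 µg/ml 1 h. HRP secondary with o-phenylenediamine read-out at OD 492 nm. Triplicates, three independent experiments; expressed as fold over unstimulated cells.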"}, "[4]": {"target": "T1, Solute carrier family 2, facilitated glucose transporter member 4 (Rattus norvegicus)", "experiment": "Stimulation of rat GLUT4-mediated glucose uptake in rat L6 cells expressing myc-tagged GLUT4 at 10 uM incubated for 16 hrs in presence of 1 uM PI3K inhibitor wortmannin by scintillation counting based 2-[3H]DG uptake assay", "how_it_was_run": "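Differentiated L6-GLUT4myc myotubes treated with compound at 10 µM, with wortmannin (1 µM) present for the final hour. Uptake then measured 5 min at room temperature in HEPES-buffered saline with 10 µM 2-DG (0.5 µCi/ml 2-[3H]DG), followed by lysis and scintillation counting. Cytochalasin B (25 µM) nonspecific uptake subtracted; duplicates normalized to protein, expressed versus control.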"}}, "note": "Activity calls are given as the source filed them. The calls are words filed in the database; no cut-off is given here."}
{"smiles": "COc1ccc(C(c2oc(CO)cc(=O)c2O)c2c[nH]c3ccccc23)cc1", "note": "(stereo not given)", "values": [{"measurement": "Activity", "setting": "[1]", "value": "inactive"}, {"measurement": "Activity", "setting": "L6", "value": "Toxic"}]}
{"smiles": "COc1ccc(SC(c2ccccc2)c2oc(CO)cc(=O)c2O)cc1", "note": "(stereo not given)", "values": [{"measurement": "fold change (FC)", "setting": "[1]", "value": 1.38}, {"measurement": "Activity", "setting": "[2]", "value": "Dose-dependent effect"}, {"measurement": "Activity", "setting": "[3]", "value": "Dose-dependent effect"}, {"measurement": "Activity", "setting": "[4]", "value": "inactive"}]}
{"smiles": "COc1ccc(OC)c(C(c2oc(CO)cc(=O)c2O)c2c[nH]c3ccccc23)c1", "note": "(stereo not given)", "values": [{"measurement": "fold change (FC)", "setting": "[1]", "value": 1.21}, {"measurement": "Activity", "setting": "[2]", "value": "Dose-dependent effect"}, {"measurement": "Activity", "setting": "[3]", "value": "Dose-dependent effect"}, {"measurement": "Activity", "setting": "[4]", "value": "inactive"}]}
{"smiles": "N#Cc1ccc2[nH]cc(C(c3ccccc3)c3oc(CO)cc(=O)c3O)c2c1", "note": "(stereo not given)", "values": [{"measurement": "Activity", "setting": "[1]", "value": "inactive"}]}
{"smiles": "O=c1cc(CO)oc(C(c2ccccc2)c2ccc[nH]2)c1O", "note": "(stereo not given)", "values": [{"measurement": "Activity", "setting": "[1]", "value": "inactive"}]}
{"smiles": "O=c1cc(CO)oc(C(c2ccccc2)c2cn(Cc3ccccc3)c3ccccc23)c1O", "note": "(stereo not given)", "values": [{"measurement": "Activity", "setting": "[1]", "value": "inactive"}, {"measurement": "Activity", "setting": "L6", "value": "Toxic"}]}
{"smiles": "O=c1cc(CO)oc(C(c2ccccc2)c2c[nH]c3ccccc23)c1O", "note": "(stereo not given)", "values": [{"measurement": "Activity", "setting": "[1]", "value": "inactive"}, {"measurement": "Activity", "setting": "L6", "value": "Toxic"}]}
{"smiles": "O=c1cc(CO)oc(C(c2ccccc2)c2ccc(O)cc2)c1O", "note": "(stereo not given)", "values": [{"measurement": "fold change (FC)", "setting": "[1]", "value": 1.34}, {"measurement": "Activity", "setting": "[3]", "value": "Dose-dependent effect"}, {"measurement": "Activity", "setting": "[4]", "value": "inactive"}]}
{"smiles": "O=c1cc(CO)oc(C(c2ccc(Cl)cc2)c2c[nH]c3ccccc23)c1O", "note": "(stereo not given)", "values": [{"measurement": "Activity", "setting": "[1]", "value": "inactive"}, {"measurement": "Activity", "setting": "L6", "value": "Toxic"}]}
{"smiles": "Cn1cc(C(c2ccccc2)c2oc(CO)cc(=O)c2O)c2ccccc21", "note": "(stereo not given)", "values": [{"measurement": "Activity", "setting": "[1]", "value": "inactive"}]}
{"smiles": "O=c1cc(CO)oc(C(c2ccccc2)c2csc3ccccc23)c1O", "note": "(stereo not given)", "values": [{"measurement": "Activity", "setting": "[1]", "value": "inactive"}]}
{"smiles": "O=c1cc(CO)oc(C(c2ccc(F)cc2)c2c[nH]c3ccccc23)c1O", "note": "(stereo not given)", "values": [{"measurement": "Activity", "setting": "[1]", "value": "inactive"}, {"measurement": "Activity", "setting": "L6", "value": "Toxic"}]}
{"smiles": "Cc1ccc(C(c2ccccc2)c2oc(CO)cc(=O)c2O)s1", "note": "(stereo not given)", "values": [{"measurement": "fold change (FC)", "setting": "[1]", "value": 1.21}, {"measurement": "Activity", "setting": "[3]", "value": "Dose-dependent effect"}, {"measurement": "Activity", "setting": "[4]", "value": "inactive"}]}
{"smiles": "O=c1cc(CO)oc(C(c2ccc3ccccc3c2)c2c[nH]c3ccccc23)c1O", "note": "(stereo not given)", "values": [{"measurement": "Activity", "setting": "[1]", "value": "inactive"}, {"measurement": "Activity", "setting": "L6", "value": "Toxic"}]}
{"smiles": "COc1cccc(C(c2oc(CO)cc(=O)c2O)c2c[nH]c3ccccc23)c1OC", "note": "(stereo not given)", "values": [{"measurement": "fold change (FC)", "setting": "[1]", "value": 1.25}, {"measurement": "Activity", "setting": "[2]", "value": "Dose-dependent effect"}, {"measurement": "Activity", "setting": "[3]", "value": "Dose-dependent effect"}, {"measurement": "Activity", "setting": "[4]", "value": "inactive"}]}
{"smiles": "CCCCCCCCC(c1oc(CO)cc(=O)c1O)c1c[nH]c2ccccc12", "note": "(stereo not given)", "values": [{"measurement": "Activity", "setting": "[1]", "value": "inactive"}]}
{"smiles": "O=c1cc(CO)oc(C(Sc2ccccc2)c2ccccc2)c1O", "note": "(stereo not given)", "values": [{"measurement": "fold change (FC)", "setting": "[1]", "value": 1.33}, {"measurement": "Activity", "setting": "[2]", "value": "Dose-dependent effect"}, {"measurement": "Activity", "setting": "[3]", "value": "Dose-dependent effect"}, {"measurement": "Activity", "setting": "[4]", "value": "inactive"}]}
{"smiles": "O=c1cc(CO)oc(C(c2ccc(Br)cc2)c2c[nH]c3ccccc23)c1O", "note": "(stereo not given)", "values": [{"measurement": "Activity", "setting": "[1]", "value": "inactive"}, {"measurement": "Activity", "setting": "L6", "value": "Toxic"}]}
{"smiles": "COc1ccc2[nH]cc(C(c3ccccc3)c3oc(CO)cc(=O)c3O)c2c1", "note": "(stereo not given)", "values": [{"measurement": "fold change (FC)", "setting": "[1]", "value": 1.25}, {"measurement": "Activity", "setting": "[2]", "value": "Dose-dependent effect"}, {"measurement": "Activity", "setting": "[3]", "value": "Dose-dependent effect"}, {"measurement": "Activity", "setting": "[4]", "value": "inactive"}]}
{"smiles": "O=c1cc(CO)oc(C(c2ccccc2)c2c(-c3ccccc3)[nH]c3ccccc23)c1O", "note": "(stereo not given)", "values": [{"measurement": "Activity", "setting": "[1]", "value": "inactive"}, {"measurement": "Activity", "setting": "L6", "value": "Toxic"}]}
{"smiles": "CCCCCn1cc(C(c2ccccc2)c2oc(CO)cc(=O)c2O)c2ccccc21", "note": "(stereo not given)", "values": [{"measurement": "Activity", "setting": "[1]", "value": "inactive"}, {"measurement": "Activity", "setting": "L6", "value": "Toxic"}]}
{"smiles": "CCCCC(c1oc(CO)cc(=O)c1O)c1c[nH]c2ccccc12", "note": "(stereo not given)", "values": [{"measurement": "Activity", "setting": "[1]", "value": "inactive"}]}
